Measured values gathered from unrelated publications.
Lines come from different studies, so protocols differ.
Target: Tyrosine-protein kinase ZAP-70 (ZAP70, Homo sapiens, UniProt P43403)
One construct used (P43403 1-619): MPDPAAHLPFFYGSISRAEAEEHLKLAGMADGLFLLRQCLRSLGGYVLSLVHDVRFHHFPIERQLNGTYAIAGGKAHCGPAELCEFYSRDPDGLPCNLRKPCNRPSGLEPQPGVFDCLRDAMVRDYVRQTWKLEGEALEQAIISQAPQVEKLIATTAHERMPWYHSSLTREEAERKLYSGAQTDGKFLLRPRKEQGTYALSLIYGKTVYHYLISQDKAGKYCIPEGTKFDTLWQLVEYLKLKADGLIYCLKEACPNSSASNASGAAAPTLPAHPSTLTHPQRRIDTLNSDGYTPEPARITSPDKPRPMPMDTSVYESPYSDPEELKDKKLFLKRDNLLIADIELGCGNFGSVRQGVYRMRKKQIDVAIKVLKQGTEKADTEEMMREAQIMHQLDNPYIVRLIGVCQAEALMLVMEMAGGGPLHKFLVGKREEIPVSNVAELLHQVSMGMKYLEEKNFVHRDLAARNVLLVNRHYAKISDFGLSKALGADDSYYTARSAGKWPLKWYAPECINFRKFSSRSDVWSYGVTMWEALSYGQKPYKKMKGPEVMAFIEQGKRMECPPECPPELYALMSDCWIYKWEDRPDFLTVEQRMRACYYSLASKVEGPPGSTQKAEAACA

The remaining binding of `CC(=O)N1CCC(c2ccc(C(=O)NC(=N)N)cc2C(F)(F)F)CC1` is reported as 100% (cell-free assay; competition with immobilised ligand; 1 µM).
`FC(F)(F)Oc1cccc(-c2cnc3ccc(-c4ccncc4)nn23)c1` gave an activity vs control of 116% (enzyme activity; inhibitor; radiometric; 1 µM).
`COCCOc1nc(-c2ccc(Cl)nc2)nc2c1CN(C(=O)c1ncn3ccccc13)CC2` gave a remaining binding of 95% (cell-free assay; competition with immobilised ligand; 0.1 µM).
The remaining activity of `CCN(CC)CCNC(=O)c1c(C)[nH]c(/C=C2\C(=O)Nc3ccc(F)cc32)c1C` is reported as 110% (enzyme activity; inhibitor; 1 µM).
The remaining signal of `O=C1NC(=O)c2cc(Nc3ccc(F)cc3)c(Nc3ccc(F)cc3)cc21` is reported as 78.8% (cell-free assay; 0.5 µM).
`COc1cc(Cl)c(C(=O)N[C@@H](CN[C@H]2CC[C@@H](N)CC2)Cc2ccc(C#N)cc2)cc1-c1ccc(CN[C@H](C)c2ccc(C)cc2)o1` has a remaining activity of 93% (enzyme activity; inhibitor; 1 µM).
The remaining activity of `Cc1ccc(Nc2nccc(N(C)c3ccc4c(C)n(C)nc4c3)n2)cc1S(N)(=O)=O` is reported as 92.6% (enzyme activity; inhibitor; 0.5 µM).
With `COc1cc2ncnc(Nc3ccc(Oc4ccccc4)cc3C)c2cc1OC` the inhibition was 0% (enzyme activity; inhibitor; 1 µM).
`O=C(NS(=O)(=O)c1ccc(NCC2CCOCC2)c([N+](=O)[O-])c1)c1ccc(N2CCN(Cc3ccc(C(F)(F)F)cc3-c3ccc(Cl)cc3)CC2)cc1Oc1cnc2[nH]ccc2c1` has a remaining binding of 82% (cell-free assay; competition with immobilised ligand; 1 µM).
With `Cc1[nH]c(/C=C2\C(=O)Nc3ccc(F)cc32)c(C)c1C(=O)N[C@H]1CCN(C(=O)N(C)C)C1` the remaining activity was 116% (enzyme activity; inhibitor; 1 µM).
`COc1ccc(COc2ccc(Cc3cnc(N)nc3N)cc2OC)cc1` has a remaining signal of 94.3% (cell-free assay; 0.5 µM).
`CNC(=O)c1cc(Oc2ccc(NC(=O)Nc3ccc(Cl)c(C(F)(F)F)c3)cc2)ccn1` has an inhibition of -42% (enzyme activity; inhibitor; 10 µM).
`CS(=O)(=O)N1CCCC(NC(=O)[C@H](CCC2CCCCC2)NC(=O)c2ccc(CNc3ncnc4c3nnn4-c3ccccc3)cc2)C1` (stereo partly drawn) gave a remaining binding of 100% (cell-free assay; competition with immobilised ligand; 0.1 µM).
The activity vs control of `c1nc2c(Nc3ccc4c(c3)OCCO4)nc(Nc3ccc4c(c3)OCCO4)nc2[nH]1` is reported as 62% (enzyme activity; inhibitor; 10 µM).
`Cc1c(NC(=O)c2cc(C(N)=O)nc3cc(F)ccc23)c(C(F)(F)F)nn1Cc1ccc(C(C)(C)C)cc1` gave a remaining binding of 100% (cell-free assay; competition with immobilised ligand; 1 µM).
For `CN1CC(Oc2cnc(C#N)cc2-c2ccn3nc(NC(=O)C4CC4)cc3c2)C1`, the inhibition was 8% (enzyme activity; inhibitor; 1 µM).
`CCOc1cc(-c2nncn2C)ccc1Nc1ncc2cc(C)nc(NCC(C)(C)C)c2n1` has an inhibition of less than 15% (enzyme activity; inhibitor; FRET; 1 µM).
`C[C@H](c1ccc(F)cc1)N(Cc1cccc(C(=O)O)c1)C(=O)c1cnc2ccccc2c1` has a remaining binding of 96% (cell-free assay; competition with immobilised ligand; 1 µM).
`CC(C)(C)c1nc2c(s1)c1nc(N)ncc1c1ccc(NS(=O)(=O)c3c(F)cccc3F)c(F)c12` gave a remaining activity of 95% (enzyme activity; inhibitor; radiometric; 1 µM).
For `O=C(Nc1cnn(-c2csc(C(=O)NC3COC3)c2)c1)Nc1c(F)cccc1Cl`, the remaining activity was 104% (enzyme activity; inhibitor; 5 µM).
`COc1cc(/C=C/C(=O)CC(=O)/C=C/c2ccc(O)c(OC)c2)ccc1O` has an activity vs control of 108% (enzyme activity; inhibitor; 1 µM).
For `COc1cc2ncnc(Nc3ccc(F)c(Cl)c3)c2cc1OCCCN1CCOCC1`, the remaining signal was 96.5% (cell-free assay; 0.5 µM).
The remaining activity of `COc1cc(Nc2cnc(C#N)c(O[C@H](C)CN(C)C)n2)ncc1-c1cnn(C)c1` is reported as 103% (enzyme activity; inhibitor; radiometric; 10 µM).
The inhibition of `CCN(CC)CCNC(=O)c1c(C)[nH]c(/C=C2\C(=O)Nc3ccc(F)cc32)c1C` is reported as 2% (enzyme activity; inhibitor; 0.3 µM).
`Cc1noc([C@H]2C[C@@H](c3ccc(C(F)(F)F)cc3)CN(C(=O)N3CCS(=O)(=O)C3)C2)n1` has a remaining binding of 100% (cell-free assay; competition with immobilised ligand; 1 µM).
`O=C(CSc1nc2nccnc2c(=O)n1CCc1ccccc1)Nc1nccs1` has an inhibition of 14% (enzyme activity; inhibitor; 10 µM).
The remaining signal of `Nc1ncnc2occ(-c3ccc(NC(=O)Nc4cc(C(F)(F)F)ccc4F)cc3)c12` is reported as 2.4% (cell-free assay; inhibitor; 20 µM).
For `NS(=O)(=O)c1cc(NC(=O)Cc2ccccc2)ccc1Oc1cccc(Cl)c1`, the remaining binding was 87% (cell-free assay; competition with immobilised ligand; 1 µM).
`CNCc1ccc(-c2cc(-c3nc(-c4ccc(S(=O)(=O)C(C)C)cc4)cnc3N)on2)cc1` gave an inhibition of 0% (enzyme activity; inhibitor; 2 µM).
With `Cc1ccc(C(=O)NCc2ccsc2)cc1C#Cc1cn(C(C)C)c2ncnc(N)c12` the activity vs control was 89% (enzyme activity; inhibitor; 1 µM).
